Autophagy HCS: autophagy modulators in MEF cells, primary screen, imaging, high-content, MEF GFP-LC3; MEF GFP-LC3 puncta imaging; test concentration mostly 10 µM; calls only at 10 µM (by protocol); hit rate 0.98% among 190,000;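 active means percentage of spot-positive cells more than 3 SD above its plate mean, without a fluorescence outlier flag or 80% toxicity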;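 further: spot-positive cell cutoff set from DMSO-treated cells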
bCat KO growth: primary screen for growth suppressors in beta-catenin knockout HCT116 cells (colon tumor, human); HCT116 beta-catenin knockout viability, CellTiter-Glo, 60 h; stronger effect = lower value; viability, % at 10 µM; hit rate 1.5% among 140,000; AID 818, 2007;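 active means viability at or under a set limit, the compound median less 4 SD, cut at about 6% in these data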;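 further: 0% = Hyamine 1622 control at 20 µM and 100% = untreated cell control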
Lmaj promast: Leishmania major promastigote growth inhibition, primary screen. Leishmania major promastigotes, resazurin fluorescence viability. inhibition, % at 10 µM. hit rate 9% among 200,000; in the data active means inhibition above about 50%;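 further: promastigotes grown with compound for 44 hours at 28 °C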
HCT116 PTEN-null: growth suppression of PTEN-null HCT116, primary screen, cell-based, CellTiter-Glo; viability, % at 10 µM; hit rate 1.2% among 140,000; AID 827, 2007; HCT116 PTEN-null viability, 60 h; stronger effect = lower value;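 active means viability at or below a set limit, 4 SD under the median of all tested compounds, cut at about 3.7% in these data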;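 further: PTEN knockout HCT116 line with beta catenin targeted HCT116 as companion control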
Dynein transport: inhibitors of GR-EGFP nuclear translocation, primary screen, dynein cargo transport inhibitor project, imaging, high-content, 3617.4 mouse cells. test concentration mostly 20 µM; stimulated with dexamethasone, 1 µM; stronger effect = lower value. z-score, hits read low. hit rate 0.47% among 220,000;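 active means plate z-score of nuclear minus cytoplasmic receptor signal below a set negative limit, without overly bright fluorescence or cell loss, cut at about -3.5 in these data, passing the limit was not always enough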;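 further: z-score of nuclear minus cytoplasmic ring GR-EGFP intensity difference per well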
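Also added: dexamethasone, 1.0 µM final. Medium: tet-free, stripped-serum medium. Detection: fixed, Hoechst-stained cells imaged at 10x for EGFP. Read-out: nuclear-to-cytoplasmic GR-EGFP distribution per well. Times: induction 48 h, compound 1 h, agonist 30 min.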
An asterisk follows results filed as active; i = inactive; nt = no result given; + = active, no number. This is a sample that favours compounds with a hit; in the whole collection about 9.2% have one here.

SMILES	Autophagy HCS	bCat KO growth	Lmaj promast	HCT116 PTEN-null	Dynein transport
CCCCNC(=O)N(O)C1N(/N=C/c2cccs2)C(=S)SC1(C)C (stereo not drawn)	nt	nt	nt	nt	0.088
CC1Cc2ccccc2N1C(=O)CSc1nnc(-c2ccc(S(=O)(=O)N3CCOCC3)cc2)n1C (stereo not drawn)	i	89.5	11.5	94.4	0.219
O=C(N1CCN(c2ccccc2)CC1)C12CC3CC(CC(C3)C1)C2	i	71.7	95.2*	68.4	0.392
C/C(N)=C(/C#N)C(=O)COC(=O)CNC(=O)c1ccc(Cl)cc1Cl	i	nt	-2.8	nt	-0.64
CCOc1ncccc1C(=O)OCc1ccc(C#N)cc1	i	103.9	-4.0	98.0	0.782
O=C(COc1ccccc1-c1ccccc1)NNC(=O)NC1CCCCC1	i	nt	1.5	nt	-0.0414
COc1cc(CNCCc2ccccc2)ccc1OCc1ccc(Cl)nc1	i	60.9	100.5*	75.0	0.397
CC[n+]1c(/C=C2\C=C(C)CC(C)C2)sc2ccccc21 (stereo not drawn)	i	64.2	100.3*	59.8	-1.31
Cc1nc(NC2=NCN(CCc3ccccc3)CN2)nc2c(C)cccc12	i	nt	95.8*	nt	-0.984
Cc1nc2ccc(NC(=O)c3cccc(S(=O)(=O)N4CC(C)OC(C)C4)c3)cc2s1 (stereo not drawn)	i	95.5	98.3*	91.7	-0.884
COC(=O)C1=C(C)N=c2s/c(=C3\C(=O)Nc4ccccc43)c(=O)n2C1c1ccccc1 (stereo not drawn)	i	98.2	26.4	93.8	-1
CC(C)C[C@H](NC(=O)c1nc[nH]c1C(=O)N(C)Cc1ccccc1)C(=O)OCc1ccccc1	i	nt	18.9	nt	0.142
CCc1ccc(N2C(=O)/C(=C/c3cccs3)N(CC(=O)OC)C2=S)cc1	+	78.7	-0.4	85.5	-0.112
CC1CN(S(=O)(=O)c2ccc(NC(=O)c3cc(-c4ccccc4O)n[nH]3)cc2)CC(C)O1 (stereo not drawn)	i	16.9	99.8*	8.4	3.35
O=[N+]([O-])c1cc2c(cc1Br)CCN2	i	nt	-1.4	nt	-0.218
CC(C)(C)c1cc(C(=O)N/N=C/c2ccccc2O)n(-c2ccccc2)n1	i	8.0	99.1*	10.8	-0.162
Cc1ccc(C)c(N/N=C2\CCCNC2=O)c1	i	87.5	78.0*	86.6	2.75
CC[n+]1c(/C=C/N(C)c2ccccc2)oc2ccc(F)cc21	i	21.5	83.6*	34.8	0.427
Cc1[nH]c2ccccc2c1/C=N/Nc1cccc(C(=O)O)c1	nt	nt	nt	nt	0.513
CCOC(=O)c1cc(C)n(CCc2ccccc2)c1C	i	63.0	11.3	78.2	-0.0891
COc1cc2c(C#N)c(N3CCc4ccccc4C3)nc(N)c2c(N)n1	i	19.3	53.9*	27.9	3.5
CC(=O)Nc1ccc(N=Cc2ccc[nH]2)cc1	i	101.6	-3.8	93.9	0.00321
CCOC(=O)C1CSC(CC(=O)Nc2ccc(Cl)cc2)C(=O)N1 (stereo not drawn)	i	89.2	-8.3	85.1	-0.238
CC1CCN(c2c([N+](=O)[O-])c(=O)oc3ccccc23)CC1	i	87.8	-3.4	83.8	-0.841
COc1ccc(NC(=O)c2cnc(C)cn2)c2ncccc12	i	10.9	85.8*	11.3	0.36
SMILES	Autophagy HCS	bCat KO growth	Lmaj promast	HCT116 PTEN-null	Dynein transport
Cc1ccccc1/C=N/n1c(-c2ccccn2)n[nH]c1=S	nt	nt	nt	nt	-0.298
COc1ccc(-c2nc(C)c(C(C)=O)n2O)cc1	i	99.5	3.3	91.4	-0.289
CN(Cc1ccccc1)C(=O)COC(=O)c1cncc(Br)c1	i	nt	-2.7	nt	-0.775
Cc1nc2ccc(NC(=O)c3ccc([N+](=O)[O-])cc3[N+](=O)[O-])cc2s1	i	nt	99.6*	nt	-0.564
CN1CCN(c2ccccc2NC(=O)COc2ccc(Br)cc2)CC1	i	90.5	74.4*	nt	-0.165
CC(=O)Nc1ccc(OCC(O)Cn2c3ccccc3c3ccccc32)cc1 (stereo not drawn)	i	57.7	85.2*	59.1	0.235
O=CNNC(=O)c1cccc([N+](=O)[O-])c1	i	95.8	28.5	101.7	-0.19
COc1cc(NS(=O)(=O)c2cc(C)ccc2OC)c(OC)cc1Cl	i	90.7	99.1*	74.3	0.439

High-throughput results as filed in PubChem BioAssay.
